FGF22 binding – FGF22 (human) thermal shift binding; Q9HCT0; recombinant FGF22 thermal shift, SYPRO orange fluorescence; percent of sucrose octasulfate shift, DMSO zero; activity (Tm shift, normalised), % at 9.99 µM; 1.5% of 340,000 active; AID 651658;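 active = mean Tm shift, scaled 0 neutral to 100 positive control, at about 1.3% or above, every replicate too, limit read from the data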
Target sequence (Q9HCT0 whole entry, looked up): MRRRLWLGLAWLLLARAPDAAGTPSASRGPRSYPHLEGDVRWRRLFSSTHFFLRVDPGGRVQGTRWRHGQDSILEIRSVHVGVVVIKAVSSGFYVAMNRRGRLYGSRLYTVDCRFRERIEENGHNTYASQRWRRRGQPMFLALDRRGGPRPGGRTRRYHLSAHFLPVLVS
ERAP1 HTS inh – blocks human ERAP1 aminopeptidase activity. Q9NZ08. recombinant ERAP1, Leu-AMC fluorescence, 60 min. inhibition, % at 10.7 µM. 0.15% of 340,000 active;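 active = mean replicate inhibition of at least 30%, or all replicates individually reaching that 30% level; inactive = mean below 30% and not every replicate reaching it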;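 also: 0% = neutral control wells and 100% = L-leucinethiol positive control wells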
HIV Env fusion – HIV envelope-mediated fusion inhibition | HeLa-JRFL Env/CEM21 cell fusion, luciferase | inhibition, % at 12.3 µM | 1.1% of 360,000 active;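 active = mean replicate inhibition score of at least 50 and every replicate individually at or above 50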;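 also: 0% = plate neutral controls and 100% = maraviroc near 300 nM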
Cneo AK release – Cryptococcus neoformans lysis via adenylate kinase release. C. neoformans lysis, adenylate kinase release luminescence, 4 h; normalised: neutral wells 0, clomiphene wells 100. lysis activity, % at 15 µM. 0.2% of 360,000 active;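 active = mean lysis activity across replicates of at least 80%, whatever share of replicates individually reach that level; inactive = mean lysis activity below 80%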
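Schedule: static 4 h at 37 °C with compound, 1 h detection; system: C. neoformans cells; benchmarks: Clomiphene as positive control; buffer or medium: fresh YPD medium; measure: luminescence rise reflecting yeast cell lysis; measured by: luminescent adenylate kinase detection reagent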
rRNA inh HTS – inhibitors of bacterial rRNA selective over humanized ribosomes. E. coli WT GFP vs humanized-ribosome RFP mutants, fluorescence, 24 h; stronger effect = lower value; DMSO median 0, no signal -100. 1.6% of 350,000 active. GFP signal change (wild-type ribosome), % (no concentration beside the values);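 active = significant combined selectivity score with lowered wild-type GFP, culture density cut under 30%, mutant RFP and density less affected; inactive = any of these conditions unmet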
PGC1a acetyl inh – lowers PGC1a acetylation signal in U2OS cells; AlphaScreen anti-acetyl-lysine; with virally co-expressed GCN5 acetyltransferase; AID 651687; inhibition, % at 15.6 µM; 0.17% of 350,000 active;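 active = every replicate shows inhibition of at least 40%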;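 also: 0% = neutral control wells and 100% = positive control wells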
Starred values were filed as active, the others as inactive; [ ] = another dose, or the depositor's remark. Hits are enriched below; roughly 3.5% of the tested compounds scored in any of these assays.

`O=C(Nc1ccc2oc(-c3ccncc3)nc2c1)c1ccc(F)cc1` gave FGF22 binding 0, ERAP1 HTS inh 2, HIV Env fusion -1, Cneo AK release -1 and rRNA inh HTS 14.
`C[C@@H]1CN([C@@H](C)CO)C(=O)Cc2cc(N(C)C)ccc2O[C@@H]1CN(C)Cc1ccc(Cl)c(Cl)c1` gave FGF22 binding 0, ERAP1 HTS inh 1, HIV Env fusion 6[16.7 µM], Cneo AK release -1 and PGC1a acetyl inh -19.
For COc1cc(/C=C/C(=O)O)ccc1OCc1ccc([N+](=O)[O-])cc1 the results were FGF22 binding 43*, ERAP1 HTS inh 2, HIV Env fusion -11 and rRNA inh HTS 14.
Screening CC(=O)Oc1cccc(/C=c2\sc3nc(-c4ccco4)nn3c2=O)c1 returned PGC1a acetyl inh -2.
For CCc1ccc([C@@H]2CC=C(C(=O)O)[C@H](c3ccc(C)cc3)N2S(=O)(=O)c2ccc(C)cc2)cc1 the results were FGF22 binding -1, HIV Env fusion -3, Cneo AK release -1, rRNA inh HTS -24* and PGC1a acetyl inh -5.
For Cc1sc2nc(SCC(=O)O)[nH]c(=O)c2c1C the results were FGF22 binding 43*, ERAP1 HTS inh 2, HIV Env fusion -6 and rRNA inh HTS 17.
For COC(=O)c1ccc(NC(=O)CSc2nc3[nH]ncc3c(=O)[nH]2)cc1 the results were FGF22 binding 0, ERAP1 HTS inh 2, HIV Env fusion -42 and rRNA inh HTS 5.
`COc1cc(C2C(C#N)=C(N)N(c3cccnc3)C3=C2C(=O)CCC3)ccc1O` (stereo unspecified) gave FGF22 binding 0, ERAP1 HTS inh 4, Cneo AK release 3, rRNA inh HTS -6 and PGC1a acetyl inh -1.
`COc1ccc2c(c1)CCc1c(C(=O)N(C)c3ccccc3)noc1-2` gave FGF22 binding 0, ERAP1 HTS inh 5, HIV Env fusion -20, Cneo AK release -4, rRNA inh HTS -43* and PGC1a acetyl inh 5.
For C=CCn1cccc(/C=C/C(=O)c2ccc(C(C)(C)C)cc2)c1=S the results were HIV Env fusion 6 and PGC1a acetyl inh 53*.
`CCOc1cc(CNCC(C)C)cc(Cl)c1OCc1ccccc1` gave FGF22 binding 44*, ERAP1 HTS inh -2, HIV Env fusion 18, rRNA inh HTS -53 and PGC1a acetyl inh -27.
CCCNC(=O)[C@H]1[C@H](CO)[C@H]2Cn3c(ccc(-c4cccc(OC)c4)c3=O)[C@H]2N1C was read as ERAP1 HTS inh 0, rRNA inh HTS -1 and PGC1a acetyl inh 7.
For O=C(Nc1cccc(C(=O)O)c1)/C(=C\c1ccccc1)NC(=O)c1ccccc1 the results were FGF22 binding 0, ERAP1 HTS inh -1, HIV Env fusion 0, Cneo AK release -2 and rRNA inh HTS -26.
For CCOC(=O)C1=C(C)Nc2ccccc2N=C1NC(=O)/C=C/c1ccc(OC)cc1OC the results were FGF22 binding 44*, ERAP1 HTS inh 3, HIV Env fusion 4, rRNA inh HTS 10 and PGC1a acetyl inh 2.
C[C@@H]1CN([C@@H](C)CO)S(=O)(=O)c2ccc(-c3cccc(C#N)c3)cc2O[C@H]1CN(C)C was read as FGF22 binding 0, ERAP1 HTS inh 1, HIV Env fusion -1[16.7 µM], Cneo AK release -2, rRNA inh HTS 2 and PGC1a acetyl inh 2.
Screening N/C(=N\OC(=O)COc1cc(Cl)c(Cl)cc1Cl)c1ccncc1 returned FGF22 binding 43*, ERAP1 HTS inh 0, HIV Env fusion -36 and rRNA inh HTS 20.
C[C@H]1CCCCO[C@H](CN(C)Cc2ccc(Cl)c(Cl)c2)[C@@H](C)CN([C@@H](C)CO)C(=O)c2cc(NC(=O)CCC(F)(F)F)ccc2O1 was read as FGF22 binding 0, ERAP1 HTS inh -1, HIV Env fusion 79*[16.7 µM], Cneo AK release 1, rRNA inh HTS -3 and PGC1a acetyl inh 16.
Cc1ccsc1-c1n[nH]c(=S)n1C1CCCCC1 was read as FGF22 binding 0, ERAP1 HTS inh 3, HIV Env fusion -15 and rRNA inh HTS -41*.
CCCOC(=O)c1ccc(NC(=O)c2ccccc2OC)cc1 was read as FGF22 binding 0, ERAP1 HTS inh 0, HIV Env fusion -5 and rRNA inh HTS -13.

Screening results: PubChem BioAssay, Broad Institute
